This sample holds only a part of the variants without activity.

Sequences and labels used below:
B1: tRNA (parent)
chain: GUUCCGUUGGCGUAAUGGUAACGCGUCUCCCUCCUAAGGAGAAGACUGCGGGUUCGAGUCCCGUACGGAACG

In this data set the parent is B1. Kind of data set: yeast fitness relative to wild type (ratio to wild type); higher = fitter; tRNA-Arg(CCU), competitive growth, 37 C, YPD. The method in brief: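 Amplicons of the tRNA-Arg(CCU) gene were sequenced, 100-nucleotide paired-end, from the start population and from each end population of a pooled yeast competition. The competition, in six parallel replicates, lasted 24 hours in YPD at 37°C. Fitness relative to wild type was calculated from changes in genotype frequencies. Genotypes had to have ≥ 100 starting reads, and estimates < 0.5 were set to 0.5.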
GUUCCGUUGGCGUAAUGGUAACGCGUCUCCAUCCUAAGGAGAAGACUGUGGGUUCGAGUCUCGUACGGAACG [C31A C49U C61U]: the yeast fitness came out at 0.663.

As for GUUCCGUUGGCGUAAUGGUAACGCGUCUCCAUCCUAAGGAGCAGAGUGCGGGUUCGAGUCCCGUACAGAACG [C31A A42C C46G G67A], the yeast fitness was found to be 0.625.

For GUUCCGUUGGCGUAAUGGUAACGCGUCUCCAUCCUAAGGAGAAGACUGCGGGUUCGGGUCUCGUACGGAACG [C31A A57G C61U], the yeast fitness was no more than 0.5.

GUUCCGUUGGCGUAAUGGUAACGCGUCUCCAUCCUAAGGAGAAGACUGCGGGUUCGAGUCCCGUUAGGAACG [C31A A65U C66A]: the yeast fitness is no more than 0.5.

GUUCCGUUGGCGUAAUGGUAACGCGUCUCCAUCCUAAGGAGAGGACUGCAGGUUCGUGUCCCGUACGGAACG [C31A A43G G50A A57U]: the yeast fitness was determined as 0.768.

GUUCCGUUGGCGUAAUGGUAACGCGUCUCCAUCCUAAGGAGAAGACUGCGCGUUCGAGUUCCGUACAGAACG [C31A G51C C60U G67A]: the yeast fitness is no more than 0.5.

As for GUUCCGUUGGCGUAAUGGUAACGCGUCUCCAUUCUAAGGACAAGACUGCGGGUUCGAGUCCCGUACCGAACG [C31A C33U G41C G67C], the yeast fitness was no more than 0.5.

Take GUUCCGUUGGCGUAAUGGUAACGCGUCUCCAUCCUAAGGAGGGGACUGCGGGUUCGAGUCCCGUACGCAACG [C31A A42G A43G G68C]: the yeast fitness stood at 0.52.

For GUUCCGUUGGCGUAAUGGUAACGCGUCUCCAUCCUAAGGAGAGGACUGCGGGUUCGAGUCCCGUACGAAACG [C31A A43G G68A], the yeast fitness was found to be 0.657.

On to GUUCCGUUGGCGUAAUGGUAACGCGUCUCCAUCCUAAGGAGAAAACUGCGGGUUCGAGUCCCGUACGGAACG [C31A G44A], for which the yeast fitness was found to be 0.792.

Regarding GUUCCGUUGGCGUAAUGGUAACGCGUCUCCAUCCUAAAGAGAAGAUUGCGGGUUCGAGUCCCGUACGGAACG [C31A G38A C46U], the yeast fitness was no more than 0.5.

For GUUCCGUUGGCGUAAUGGUAACGCGUCUCCAUCCUAAGGAGAAGACUGCGGGUUCGUGUCCCGUACGGUACG [C31A A57U A69U], the yeast fitness was no more than 0.5.

Regarding GUUCCGUUGGCGUAAUGGUAACGCGUCUCCAUCCUAAGGAGAAGACUGCGGGUUCGAGUCCCGUAUGGAACG [C31A C66U], the yeast fitness stood at 0.788.

On to GUUCCGUUGGCGUAAUGGUAACGCGUCUCCAUCCUAAGGAGAAGAAUGCGGGUUCGAGUCCCGUUCGGAACG [C31A C46A A65U], for which the yeast fitness was no more than 0.5.

Turning to GUUCCGUUGGCGUAAUGGUAACGCGUCUCCAUGCUUAGGAGAAGACUGCGGGUUCGAGUCCCGUAUGGAACG [C31A C33G A36U C66U], the yeast fitness is no more than 0.5.

For GUUCCGUUGGCGUAAUGGUAACGCGUCUCCAUCCUAAGGAGAAGACUCCGGGUUCGAGUCCCGUACGGAACG [C31A G48C], the yeast fitness is 0.661.

GUUCCGUUGGCGUAAUGGUAACGCGUCUCCAUCCUAAGGAGAAGACUACGGGUUCGAGUCCCGUACGGAACG [C31A G48A]: the yeast fitness was found to be 0.764.

On to GUUCCGUUGGCGUAAUGGUAACGCGUCUCCAUCAUAAGGAGAAGACUGCGGGUUCGAGUCCCGUACGGAACG [C31A C34A], for which the yeast fitness turned out to be 0.603.

Regarding GUUCCGUUGGCGUAAUGGUAACGCGUCUCCAUCCUAAGGAGAAGACUGCGGGUUCGAGUCCGAUAGGGGACG [C31A C62G G63A C66G A69G], the yeast fitness is no more than 0.5.

For the variant GUUCCGUUGGCGUAAUGGUAACGCGUCUCCAUACUAAGGAGAAGACUGCGGGUUGGUGUCCCGUAUAGAACG [C31A C33A C55G A57U C66U G67A], the yeast fitness is no more than 0.5.

With GUUCCGUUGGCGUAAUGGUAACGCGUCUCCAUCCUAAGGAGAAGACUGCGGGUUCGGGUCCCGUACGAAACG [C31A A57G G68A], the yeast fitness was no more than 0.5.

As for GUUCCGUUGGCGUAAUGGUAACGCGUCUCCAUCCUAAGGAGAAGAUUGCGGGUUCGAGUCCCGUACGGACCG [C31A C46U A70C], the yeast fitness was determined as 0.62.

GUUCCGUUGGCGUAAUGGUAACGCGUCUCCAUCCUAAGGAGAAGACUGCGGGUUCGAGUCCAGUACGGACCG [C31A C62A A70C]: the yeast fitness was 0.548.

On to GUUCCGUUGGCGUAAUGGUAACGCGUCUCCAUCCUAAGGAGAAGACUGCGGGUUCGAGUACCGUACGGAACG [C31A C60A], for which the yeast fitness came out at 0.629.

Consider GUUCCGUUGGCGUAAUGGUAACGCGUCUCCAUGCUUAGGAGAAGACUGCGGGUCCGAGUCCCGUACGGAACG [C31A C33G A36U U54C], for which the yeast fitness was no more than 0.5.

Take GUUCCGUUGGCGUAAUGGUAACGCGUCUCCAUCCUAAGGAGAAAACUGCGGGUUCGCGUCCAGUACGCAACG [C31A G44A A57C C62A G68C]: the yeast fitness stood at 0.559.

For GUUCCGUUGGCGUAAUGGUAACGCGUCUCCAUCCUAAGGAGCAGAGUGCGGGUUCGAGUCCCGUACGGAACG [C31A A42C C46G], the yeast fitness was found to be 0.959.

As for GUUCCGUUGGCGUAAUGGUAACGCGUCUCCAUGCUUAGGAGAAGACUGCGGGUUCGAGUCCCGUACGGAACG [C31A C33G A36U], the yeast fitness came out at 0.676.

For the variant GUUCCGUUGGCGUAAUGGUAACGCGUCUCCAUCCUAAGGAGAAGACUGCAGGUUCGAGUCCCGUACGGAACG [C31A G50A], the yeast fitness turned out to be 0.791.

Consider GUUCCGUUGGCGUAAUGGUAACGCGUCUCCAUCCUAAGGAGAAGACUCCGGGUCCGAGUCACGUACGGAGCG [C31A G48C U54C C61A A70G], for which the yeast fitness was no more than 0.5.

Consider GUUCCGUUGGCGUAAUGGUAACGCGUCUCCAUCCUAACGAGAAGACUGCGGGUUCGAGUCCCGUACGGAACG [C31A G38C], for which the yeast fitness was found to be 0.749.

For GUUCCGUUGGCGUAAUGGUAACGCGUCUCCAUCCUAAGGAGAAGAGUGCGGGUUCGAGUCCCGUACGGAACG [C31A C46G], the yeast fitness stood at 0.852.

Take GUUCCGUUGGCGUAAUGGUAACGCGUCUCCAUCCUAAGGAGAAGAAUGCGGGUUCGAGUCCCGUACGGAACG [C31A C46A]: the yeast fitness came out at 0.853.

Take GUUCCGUUGGCGUAAUGGUAACGCGUCUCCAUCCUAAGGAGAAGACUGCGGGUUCGAGUCGCGUACCGAGCG [C31A C61G G67C A70G]: the yeast fitness was no more than 0.5.

With GUUCCGUUGGCGUAAUGGUAACGCGUCUCCAUUCUAAGGAGAAGACUGUGGGUUCGAGUCCCGUACGGAACG [C31A C33U C49U], the yeast fitness was no more than 0.5.

Take GUUCCGUUGGCGUAAUGGUAACGCGUCUCCAUCCUAAGGUGAAGACUGCGGGGUCCAGUCCGGUACGGAACG [C31A A40U U53G G56C C62G]: the yeast fitness is no more than 0.5.

GUUCCGUUGGCGUAAUGGUAACGCGUCUCCAUCCUAAGGAGAAGCCUGCGGGUUCGAGUCCUAAACGGAACG [C31A A45C C62U G63A U64A]: the yeast fitness was 0.521.
